Source: ChEMBL document CHEMBL1121429, “Soft drugs. 1. Labile quaternary ammonium salts as soft antimicrobials” (J Med Chem, 1980)

Legend:
Streptococcus pyogenes [1] = assay: Sterilization time for contact germicidal efficiency (CGE) of salt was tested against Streptococcus pyogenes at pH 7.0, concentration 610 ppm; type: functional
In short: (§1)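 Test solutions of the quaternary salt in buffer stood 30 min at room temperature. 0.2 mL of overnight broth culture was added to 5 mL of solution. Inocula: S. aureus ATCC 6538 6-8 × 10^6 cfu/mL, P. aeruginosa ATCC 9027 12-13 × 10^6/mL, S. pyogenes ATCC 19615 5 × 10^6 cfu/mL. At 0.5-30 min intervals a loop was subcultured into nutrient broth and incubated 7 days at 37 °C. Sterilization time is the first interval giving no growth.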

Pseudomonas aeruginosa [2] = assay: Sterilization time for contact germicidal efficiency (CGE) of salt was tested against Pseudomonas aeruginosa at pH 7.0, concentration 610 ppm; type: functional; in short: as §1
Staphylococcus aureus [3] = assay: Sterilization time for contact germicidal efficiency (CGE) of salt was tested against Staphylococcus aureus at pH 7.0, concentration 610 ppm; type: functional; in short: as §1
Staphylococcus aureus [4] = assay: Sterilization time for contact germicidal efficiency (CGE) of salt was tested against at Staphylococcus aureus at pH 8.0, concentration 1022 ppm; type: functional
In short: (§2)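 Staphylococcus aureus ATCC 6538, overnight broth culture at 6-8 × 10^6 cfu/mL; 0.2 mL inoculated into 5 mL of buffered quaternary salt solution pre-held 30 min at room temperature. Loop subcultures (3 mm) taken at 0.5-30 min intervals into nutrient broth, incubated at 37 °C for 7 days and read daily. The endpoint is the earliest time giving a growth-free subculture.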

Staphylococcus aureus [5] = assay: Minimum inhibitory concentration of salt was tested against Staphylococcus aureus aureus at 0.1 M NaH2PO4 adjusted to pH 7.0; type: functional
In short: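 Bacteria grown 18-20 h at 37 °C in tryptose phosphate broth, adjusted to OD650 0.01, then diluted into double-strength medium to about 2 × 10^5 viable organisms/mL. Compound in 0.1 M NaH2PO4 pH 7.0 was serially twofold diluted into sterile water and added 1:1 to the cultures. MIC read after 18-20 h at 37 °C, with viability, sterility and buffer controls.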

Streptococcus pyogenes [6] = assay: Sterilization time for contact germicidal efficiency (CGE) of salt was tested against at Streptococcus pyogenes at pH 8.0, concentration 1022 ppm; type: functional
In short: (§3)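 Streptococcus pyogenes ATCC 19615 overnight culture, 5 × 10^6 cfu/mL; 0.2 mL into 5 mL test solution of salt in buffer, left 30 min at room temperature beforehand. At timed intervals (0.5 to 30 min), a 3-mm loop was transferred to sterile nutrient broth and incubated at 37 °C for 7 days. Sterilization time is the shortest interval without growth; buffer-only and viability controls were run.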

Streptococcus pyogenes [7] = assay: Minimum inhibitory concentration of salt was tested against Streptococcus pyogenes aureus at 0.1 M NaH2PO4 adjusted to pH 7.0; type: functional
Pseudomonas aeruginosa [8] = assay: Sterilization time for contact germicidal efficiency (CGE) of salt was tested against at Pseudomonas aeruginosa at pH 6.0, concentration 1016 ppm; type: functional; in short: as §1
Pseudomonas aeruginosa [9] = assay: (§4) Sterilization time for contact germicidal efficiency (CGE) of salt was tested against at Pseudomonas aeruginosa at pH 7.0, concentration 1027 ppm; type: functional; in short: as §1
Bacillus subtilis = assay: Minimum inhibitory concentration of salt was tested against Bacillus subtilis at 0.1 M NaH2PO4 adjusted to pH 7.0; type: functional
Streptococcus pyogenes [10] = assay: Sterilization time for contact germicidal efficiency (CGE) of salt was tested against at Streptococcus pyogenes at pH 6.0, concentration 1016 ppm; type: functional; in short: as §3
Pseudomonas aeruginosa [11] = assay: as §4; type: functional; in short: as §1; remark: listed apart in the source
Pseudomonas aeruginosa [12] = assay: Minimum inhibitory concentration of salt was tested against Pseudomonas aeruginosa at 0.1 M NaH2PO4 adjusted to pH 7.0; type: functional
Streptococcus pyogenes [13] = assay: Sterilization time for contact germicidal efficiency (CGE) of salt was tested against at Streptococcus pyogenes at pH 7.0, concentration 1027 ppm; type: functional; in short: as §3
Staphylococcus aureus [14] = assay: Sterilization time for contact germicidal efficiency (CGE) of salt was tested against Staphylococcus aureus at pH 7.0 in water diluent; type: functional; in short: as §1
Staphylococcus aureus [15] = assay: Sterilization time for contact germicidal efficiency (CGE) of salt was tested against at Staphylococcus aureus at pH 7.0, concentration 1027 ppm; type: functional; in short: as §2
Pseudomonas aeruginosa [16] = assay: Sterilization time for contact germicidal efficiency (CGE) of salt was tested against at Pseudomonas aeruginosa at pH 8.0, concentration 1022 ppm; type: functional
In short: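 Pseudomonas aeruginosa ATCC 9027 overnight broth culture (12-13 × 10^6 organisms/mL); 0.2 mL added to 5 mL buffered salt solution held 30 min at room temperature. At intervals from 0.5 to 30 min, a 3-mm loop was subcultured into nutrient broth and incubated at 37 °C for 7 days. Sterilization time is the shortest interval whose subculture gave no growth.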

Staphylococcus aureus [17] = assay: Sterilization time for contact germicidal efficiency (CGE) of salt was tested against at Staphylococcus aureus at pH 6.0, concentration 1016 p.p.m.; type: functional; in short: as §2
Staphylococcus aureus [18] = assay: Sterilization time for contact germicidal efficiency (CGE) of salt was tested against Staphylococcus aureus at pH 7.0 in horse serum at contact time=10 min; type: functional
In short: (§5)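 S. aureus ATCC 6538 CGE screen with solutions in 0.1 M NaH2PO4 pH 7.0 diluted with 10% horse serum in distilled water, adjusted to pH 7 with CO2. Contact times of 0-15 min were used. Overnight culture was added, and loop subcultures taken at 0.5-30 min were grown 7 days at 37 °C in nutrient broth. Sterilization time is the first interval giving no growth.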

Staphylococcus aureus [19] = assay: Sterilization time for contact germicidal efficiency (CGE) of salt was tested against Staphylococcus aureus at pH 7.0 in horse serum at contact time=15 min; type: functional; in short: as §5
Staphylococcus aureus [20] = assay: Sterilization time for contact germicidal efficiency (CGE) of salt was tested against Staphylococcus aureus at pH 7.0 in horse serum at contact time=0 min; type: functional; in short: as §5
Staphylococcus aureus [21] = assay: Sterilization time for contact germicidal efficiency (CGE) of salt was tested against Staphylococcus aureus at pH 7.0, concentration 1027 ppm; type: functional; in short: as §1
Salmonella typhimurium = assay: Minimum inhibitory concentration of salt was tested against Salmonella Typhimurium […] at 0.1 M NaH2PO4 adjusted to pH 7.0; type: functional; details: Salmonella enterica
Staphylococcus aureus [22] = assay: Sterilization time for contact germicidal efficiency (CGE) of salt was tested against Staphylococcus aureus at pH 7.0 in horse serum at contact time=5 min; type: functional; in short: as §5
Staphylococcus aureus [23] = assay: Sterilization time for contact germicidal efficiency (CGE) of salt was tested against Staphylococcus aureus at pH 7.0, concentration 254 ppm; type: functional
Streptococcus pyogenes [24] = assay: Sterilization time for contact germicidal efficiency (CGE) of salt was tested against Streptococcus pyogenes at pH 7.0, concentration 254 ppm; type: functional
Pseudomonas aeruginosa [25] = assay: Sterilization time for contact germicidal efficiency (CGE) of salt was tested against Pseudomonas aeruginosa at pH 7.0, concentration 254 ppm; type: functional
Staphylococcus aureus [26] = assay: Sterilization time for contact germicidal efficiency (CGE) of salt was tested against Staphylococcus aureus at pH 7.0, concentration 1042.1 ppm; type: functional; in short: as §1
Streptococcus pyogenes [27] = assay: Sterilization time for contact germicidal efficiency (CGE) of salt was tested against at Streptococcus pyogenes at pH 7.0, concentration 1042.1 ppm; type: functional; in short: as §3
Pseudomonas aeruginosa [28] = assay: Sterilization time for contact germicidal efficiency (CGE) of salt was tested against at Pseudomonas aeruginosa at pH 7.0, concentration 1042.1 ppm; type: functional; in short: as §1
[29] = Toxicity of the salt was tested on white swiss male mice after intravenous administration; type: organism-based; details: mouse, in vivo
In short: (§6)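 Male White Swiss mice (MCR-ICR), 20-23 g, 10-20 per dose. Salt given in isotonic NaCl, pH 7.0 (adjusted with sodium bicarbonate). LD50 with confidence limits was calculated by Litchfield–Wilcoxon.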

[30] = Toxicity of the salt was tested on white swiss male mice after intraperitoneal administration; type: organism-based; details: mouse, in vivo, ip; in short: as §6
[31] = Toxicity of the salt was tested on white swiss male mice after oral administration; type: organism-based; details: mouse, in vivo
In short: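 Male White Swiss mice (MCR-ICR), 20-23 g, 10-20 per dose, dosed orally. At higher doses the salt was given in 0.8% NaCl brought to pH 5.84 with sodium bicarbonate. LD50 was calculated by Litchfield–Wilcoxon.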

For CCCCCCCCCCCC(=O)O [DODECANOATE], the Time (Streptococcus pyogenes [1]) was >30 min, the Time (Pseudomonas aeruginosa [2]) was >30 min and the Time (Staphylococcus aureus [3]) was >30 min.
CCCCCCCCCCCC(=O)OC[N+]12CCC(CC1)CC2.[Cl-] gave a Time (Staphylococcus aureus [4]) of 0.5 min, an MIC (Staphylococcus aureus [5]) of 16.4 µg/mL and a Time (Streptococcus pyogenes [6]) of 2 min. It also gave an MIC (Streptococcus pyogenes [7]) of 4.1 µg/mL, a Time (Pseudomonas aeruginosa [8]) of 0.5 min and a Time (Pseudomonas aeruginosa [9]) of 0.5 min. It also gave an MIC (Bacillus subtilis) of 32.8 µg/mL, a Time (Streptococcus pyogenes [10]) of 0.5 min and a Time (Pseudomonas aeruginosa [11]) of 3 min. It also gave an MIC (Pseudomonas aeruginosa [12]) of 1050 µg/mL, a Time (Streptococcus pyogenes [13]) of 0.5 min and a Time (Staphylococcus aureus [14]) of 0.5 min. For the same compound, the Time (Staphylococcus aureus [15]) was 0.5 min, the Time (Pseudomonas aeruginosa [16]) was 0.5 min and the Time (Staphylococcus aureus [17]) was 1 min. The Time (Staphylococcus aureus [18]) was 5 min, the Time (Staphylococcus aureus [19]) was >30 min and the Time (Staphylococcus aureus [20]) was 1 min. The Time (Staphylococcus aureus [21]) was 0.5 min, the MIC (Salmonella typhimurium) was 262 µg/mL and the Time (Staphylococcus aureus [22]) was 3 min.
In the case of Cn1ccnc1 [1-METHYLIMIDAZOLE], the Time (Staphylococcus aureus [23]) is reported as >30 min, the Time (Streptococcus pyogenes [24]) is reported as >30 min and the Time (Pseudomonas aeruginosa [25]) is reported as >30 min.
Work on CCCCCCCCCCCCCC(=O)OC[n+]1ccccc1.[Cl-] yielded a Time (Staphylococcus aureus [26]) of 1 min, a Time (Streptococcus pyogenes [27]) of 0.5 min and a Time (Pseudomonas aeruginosa [28]) of 1 min.
For CCCCCCCCCCCC(=O)OC[N+]1=CN(C)CC1.[Cl-], the LD50 [29] was 75 mg/kg, the LD50 [30] was 155 mg/kg and the LD50 [31] was 4110 mg/kg.
